L major viab: reduces viability of Leishmania major promastigotes; resazurin fluorescence viability; inhibition, % at 10 µM; 9% of 200,000 active; in the data active means inhibition above about 50%;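 further: promastigotes grown with compound for 44 hours at 28 °C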
PMI act satM6P: PMI (human) activation, high substrate; P34949; coupled PMI enzyme assay, resazurin fluorescence, 20 min; active compounds read high; 1 = untreated enzyme, 0 = substrate-free blank; activation factor at 20 µM; 0.34% of 190,000 active;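 active means activation factor of 2 or more at 20 µM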
Target sequence (P34949 whole entry, looked up): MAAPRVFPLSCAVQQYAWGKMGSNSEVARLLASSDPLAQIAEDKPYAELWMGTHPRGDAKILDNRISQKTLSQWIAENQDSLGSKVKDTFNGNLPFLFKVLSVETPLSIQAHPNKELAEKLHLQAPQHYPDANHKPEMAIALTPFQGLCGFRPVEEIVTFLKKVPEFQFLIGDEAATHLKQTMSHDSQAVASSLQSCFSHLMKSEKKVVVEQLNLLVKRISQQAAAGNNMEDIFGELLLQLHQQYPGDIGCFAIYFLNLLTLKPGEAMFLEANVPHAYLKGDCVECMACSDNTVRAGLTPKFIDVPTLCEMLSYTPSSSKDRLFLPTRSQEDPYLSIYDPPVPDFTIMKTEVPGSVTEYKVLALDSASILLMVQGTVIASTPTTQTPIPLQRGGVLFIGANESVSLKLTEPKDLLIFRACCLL
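Test system: human PMI in coupled enzyme assay; Input: PMI at 15 ng/mL final; Medium: HEPES buffer, pH 7.4; Schedule: 20 min incubation at room temperature; Technique: resorufin fluorescence at Ex 544/Em 590 nm; Compound: 20 µM single dose; Probe or stimulus: Near-saturating mannose-6-phosphate, 1.0 mM.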
PMI activator: activators of human phosphomannose isomerase. activation factor at 20 µM. AID 1214. purified human PMI, coupled resazurin fluorescence, 20 min; active compounds read high; 1 = vehicle control, 0 substrate-free wells. 0.005% of 190,000 active;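 active means activation factor of 2 or more at 20 µM, relative to plate controls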
Diaph act CS: activates diaphorase or chemically reduces, flagging diaphorase assay artifacts | activation factor at 20 µM | 0.005% of 190,000 active | AID 1229 | Diaphorase/resazurin coupled assay, resorufin fluorescence, 16 min; active compounds read high; 1 = vehicle wells, 0 = NADH-free wells;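 active means diaphorase activity raised at least twofold by the compound at 20 µM; inactive means activation factor below 2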
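Test system: Clostridium kluyveri diaphorase, purified enzyme; input: enzyme 0.07 U/mL final; buffer or medium: 50 mM HEPES pH 7.4 with 4.542 mM MgCl2, 0.005% Tween 20; also added: 0.114 mM NADH and 0.1 mM resazurin, final amounts; schedule: 16 min enzyme reaction, ambient temperature; technique: fluorescence of resorufin, 544 nm excitation, 590 nm emission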
WT yeast gro inh: growth inhibition of WT yeast, mitochondrial fusion screen. mitochondrial fusion phenotypic screen, WT strain. inhibition, % at 10 µM. AID 1362. 2.1% of 190,000 active; in the data active means inhibition above about 58%; tested in S. cerevisiae
Each line names hits and unclear results; the compound was inactive in the other large screens. Sampled rows, rich in hits. Any-hit rate of the full collection: about 10%.

Cc1ccc(N(CC(=O)NC(C)c2ccccc2)S(=O)(=O)c2cccs2)cc1 (centres undefined)	L major viab 89.1
O=C1CCC(CCC(=O)N2CCCC(C(=O)c3cccc(C(F)(F)F)c3)C2)=NN1 (centres undefined)	none
Cc1ccccc1NC(=S)Nc1cccc2cnccc12	none
Cc1ccc(NP(=O)(c2ccc(N(C)C)cc2NC(=O)c2cccs2)N2CCOCC2)cc1Cl (centres undefined)	L major viab 58
S=C(Nc1cccc(Cl)c1)N(CCCN1CCCC1)Cc1cccn1Cc1ccc(Cl)cc1	L major viab 100, WT yeast gro inh 81
CCOC(=O)Cc1c(C)nc2c(-c3ccc(OC)cc3)c(C)nn2c1C	none
COc1ccc2nc(Nc3nc(CSc4ccc(C)cc4)cc(=O)[nH]3)nc(C)c2c1	L major viab 65
Oc1c(N=NC(=S)Nc2ccccc2F)c2ccccc2n1Cc1ccc(F)cc1	L major viab 91
CC(C)CNC(=S)NC1CC2CCCC(C1)N2C1CCCCC1 (centres undefined)	L major viab 52
CCn1c(CCNC(=O)c2ccc(OC)cc2)nnc1SCc1ccc(Cl)c(Cl)c1	L major viab 93.3
COc1ccc(Nc2nc(S(=O)(=O)c3ccc(C)cc3)c(Cl)s2)cc1	none
Cc1ccc2[nH]c3c(=O)n(CCN4CCNCC4)cnc3c2c1	none
CCOc1cc(/C=N/NC(=O)CN2CCCCC2)ccc1OCc1ccc(Cl)cc1	L major viab 99
Cc1nc2cc(-c3ccc(Cl)cc3)nn2c(NCCN(C)C)c1C	L major viab 100.3
CCOc1ccc(-c2nnc(-c3ccccc3)n2-c2ccccc2)cc1	L major viab 65.2
Cc1cnc(NC(=O)Cc2cccs2)s1	none
Cc1nnc(NC(=O)c2ccccc2Oc2ccccc2)s1	none
CC(C)(C)NC(=O)CON=C1c2ccccc2-c2ccccc21	none
CC1(C)OCC(COC(=O)Nc2cccnc2)([N+](=O)[O-])CO1	none
O=C(CN1CCCCC1)Nc1ccc(S(=O)(=O)N2CCOCC2)cc1	L major viab 96.8
CS(=O)(=O)N1CCN(c2ccc(NC(=O)c3ccc([N+](=O)[O-])o3)cc2)CC1	L major viab 94.7
Cn1c(C(=O)NCCc2c[nH]c3ccccc23)cc2sccc21	none
CCC1Oc2ccc(C)cc2N(CC(=O)N(Cc2cccnc2)Cc2cccc(F)c2)C1=O (centres undefined)	L major viab 93
CC1CCN(S(=O)(=O)c2cccc(C(=O)Nc3ccccc3)c2)CC1	none (no result: PMI act satM6P, PMI activator, Diaph act CS)
CS(=O)(=O)c1ccc(Sc2nc3ccccc3s2)c([N+](=O)[O-])c1	L major viab 80
CCN1CCN(CC(O)COc2ccc(C(C)=O)cc2)CC1 (centres undefined)	none
Cc1cc(F)ccc1NCC(=O)Nc1ccccc1Br	none
O=C(c1cccs1)N1CCN(C2CCCCC2)CC1	L major viab 83.2
CNCCCCOc1ccccc1-c1ccccc1	none
O=C(CN1C(=O)c2ccccc2S1(=O)=O)NC1CCCC1	none
CC(=O)Nc1ccc(Nc2c([N+](=O)[O-])c(=O)n(-c3ccccc3)c3ccccc23)cc1	none
CCn1c(SCc2nnc(-c3ccccc3)o2)nnc1-c1ccc(S(=O)(=O)N2CCCC2)cc1	L major viab 99
Cc1cc(C)nc(SCc2ccc(C(=O)N/N=C3\CCCC(=O)C3)cc2)n1	none
O=C(Nc1ncccn1)c1ccc([N+](=O)[O-])o1	none
COc1cc(C(=S)N2CCCC2)cc(OC)c1O	none
COc1ccc(N/C(=C(/C(Cl)=C(Cl)Cl)[N+](=O)[O-])n2nnc3ccccc32)cc1	none
CCCN1CCC(NC(=S)Nc2ccc(C(=O)OCC)cc2)CC1	none
O=C1N=C2SCCN2/C1=C\c1ccccc1Cl	L major viab 100
CCCCC(c1nnnn1CC1CCCO1)N1CCN(Cc2ccccc2)CC1 (centres undefined)	none
CCOc1ccc(C(=S)N2CCN(C)CC2)cc1	none
CCOC(=O)N1CCC(N2CCN(Cc3ccccc3)C(CCO)C2)CC1 (centres undefined)	L major viab 50.1
COc1cccc(CNC(=O)CCl)c1	none
COc1ccc(Nc2c3c(nc4ccccc24)CCCC3)cc1OC	L major viab 88
CC(=O)Nc1ccc(Nc2cc(C)nc3c(-c4ccccc4)cnn23)cc1	L major viab 89
CCCCCCN(C(=O)CCCCCN1C(=O)NC(c2ccc(-c3ccccc3)cc2)C(C(=O)OCc2ccccc2)=C1C)C(C(=O)NCCCC)c1ccc(O)cc1 (centres undefined)	none
C=CCOc1ccc(C2C(C#N)=C(N)N(Nc3ccccc3)C3=C2C(=O)CC(C)(C)C3)cc1OC (centres undefined)	L major viab 89
CN(Cc1cn(C)nc1-c1ccccc1F)CC1CCCCO1 (centres undefined)	none
CN(C)CCCOC(=O)c1ccc(Cl)cc1Cl	L major viab 93
c1ccc(C[n+]2c(-c3ccccc3)csc2Nc2ccccc2)cc1	none
Cc1cc(-c2csc(NC(=O)c3ccc(C#N)cc3)n2)c(C)n1Cc1ccco1	L major viab 51.5
Fc1ccc(Nc2c3c(nc4ccccc24)CCC3)cc1	L major viab 72
CCCCOc1ccc(C(=O)N/N=C/c2ccc(OCCN3CCCCC3)c(OC)c2)cc1	L major viab 100
Cc1ccc(S(=O)(=O)N(CC(O)CN(C)C)c2ccccc2)cc1 (centres undefined)	none
Cc1cccnc1NC(=O)C1CCN(S(=O)(=O)c2c(C)noc2/C=C/c2ccco2)CC1	none
CCCCCCC(=O)N=Nc1c(O)[nH]c2ccc([N+](=O)[O-])cc12	L major viab 78
Cc1ccc(CNc2ccc3c(c2)ncn3C)cc1	L major viab 60.2
Cc1c(NC(=O)c2cccc(-c3cc4ccccc4oc3=O)c2)cccc1-c1nc2ncccc2o1	none
Cc1ccc2nc(NCC(=O)O)nc(-c3ccccc3)c2c1	none
O=C(CSc1nc2ccccc2[nH]1)Nc1ccc2c(c1)OCCO2	none

Compound activity from PubChem.
